According to ChEMBL document CHEMBL3779840, “Discovery of 2-((3-Amino-4-methylphenyl)amino)-N-(2-methyl-5-(3-(trifluoromethyl)benzamido)phenyl)-4-(methylamino)pyrimidine-5-carboxamide (CHMFL-ABL-053) as a Potent, Selective, and Orally Available BCR-ABL/SRC/p38 Kinase Inhibitor for Chronic Myeloid Leukemia” (J Med Chem, 2016):
The source made the active and inactive calls. No cut-off for these calls is given here.

What was measured:
Mus musculus = assay: Toxicity in nu/nu mouse xenografted with K562 cells assessed as decrease in body weight at 25 and 50 mg/kg/day, qd administered through oral gavage for 16 days measured every day during compound dosing; format: organism-based; conditions: in vivo, 384 h
Outline: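 Female nu/nu mice carrying established K562 xenografts received oral treatment once daily at 25.0 or 50.0 mg/kg/d, or vehicle, starting when tumours reached 200 to 400 mm3. There were 5 animals per group and dosing lasted 16 days. Body weight was expressed relative to initial weight (set as 100%), and mortality was recorded. Data are given as mean ± SEM.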

[1] = Antiproliferative activity against human KU812 cells assessed as cell viability after 72 hrs by CellTiter-Glo or CCK-8 assay; format: functional; conditions: KU812, 72 h
[2] = Antiproliferative activity against human MEG01 cells assessed as cell viability after 72 hrs by CellTiter-Glo or CCK-8 assay; format: functional; conditions: MEG-01, 72 h
[3] = molecular target: T1, Bcr/Abl fusion protein (Homo sapiens) (UniProt P00519+P11274); assay: Inhibition of BCR/ABL in human K562 cells assessed as downregulation of Stat5 phosphorylation at […] site after 1 hr by immunoblotting method; format: cell-based
Outline: (§1)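 KU812, K562 and MEG-01 cells were exposed to compound at the indicated concentrations for 1 h. Whole-cell lysates were then analysed by Western blot for phosphorylated signaling proteins.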

[4] = molecular target: T1, Bcr/Abl fusion protein (Homo sapiens); assay: Inhibition of BCR/ABL in human MEG01 cells assessed as downregulation of ERK phosphorylation at Thr202/Tyr204 site after 1 hr by immunoblotting method; format: cell-based; conditions: MEG-01; outline: as §1
[5] = molecular target: T2, Mitogen-activated protein kinase 14 (Homo sapiens, UniProt Q16539); assay: Inhibition of P38-alpha phosphorylation in human K562 cells at 0.01 to 3 uM after 1 hr by immunoblotting method; format: cell-based; outline: as §1
[6] = molecular target: T2, Mitogen-activated protein kinase 14; assay: Inhibition of P38-alpha phosphorylation in human KU812 cells at 0.01 to 3 uM after 1 hr by immunoblotting method; format: cell-based; outline: as §1
[7] = molecular target: T2, Mitogen-activated protein kinase 14; assay: Inhibition of P38-alpha phosphorylation in human MEG01 cells at 0.01 to 3 uM after 1 hr by immunoblotting method; format: cell-based; conditions: MEG-01; outline: as §1
KU812 cell line = assay: Induction of cell cycle arrest in human KU812 cells assessed as accumulation at G0/G1-phase after 12 hrs by propidium iodide/RNase staining based flow cytometry; format: functional
[8] = Cmax in Sprague-Dawley rat at 1 mg/kg, iv; format: ADME, organism-based; parameters: dose 1 mg/kg, route intravenous; conditions: in vivo
[9] = AUC(0 to t) in Sprague-Dawley rat at 10 mg/kg, po; format: ADME, organism-based; conditions: in vivo
[10] = AUC(0 to infinity) in Sprague-Dawley rat at 10 mg/kg, po; format: ADME, organism-based; parameters: dose 10 mg/kg, time infinity, route oral; conditions: in vivo
[11] = Mean residence time (0 to infinity) in Sprague-Dawley rat at 1 mg/kg, iv; format: ADME, organism-based; conditions: in vivo
K562 [12] = assay: Antitumor activity against human K562 cells xenografted in nu/nu mouse assessed as reduction in tumor growth administered through oral gavage after 16 days of continuous administration; format: functional
Outline: (§2)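 Female nu/nu mice bore established K562 xenografts and received daily oral dosing at 25.0 or 50.0 mg/kg/d, or vehicle, starting when tumors reached 200 to 400 mm3, for 16 days. Groups had 5 animals; data are mean ± SEM. Tumor size and body weight were normalized to initial values, and final tumor weight was recorded. Tumor tissue was stained with HE, Ki-67 and TUNEL.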

K562 [13] = assay: Antiproliferative activity against human K562 cells xenografted in nu/nu mouse at 25 and 50 mg/kg/day, qd administered through oral gavage measured after 16 days by Ki-67 staining-based immunohistochemical analysis; format: functional, organism-based; outline: as §2
[14] = molecular target: T3, Discoidin domain-containing receptor 2 (Homo sapiens) (UniProt Q16832); assay: Inhibition of partial length human wild type DDR2 expressed in mammalian expression system assessed as residual activity at 1 uM relative to control
T3 sequence (whole entry): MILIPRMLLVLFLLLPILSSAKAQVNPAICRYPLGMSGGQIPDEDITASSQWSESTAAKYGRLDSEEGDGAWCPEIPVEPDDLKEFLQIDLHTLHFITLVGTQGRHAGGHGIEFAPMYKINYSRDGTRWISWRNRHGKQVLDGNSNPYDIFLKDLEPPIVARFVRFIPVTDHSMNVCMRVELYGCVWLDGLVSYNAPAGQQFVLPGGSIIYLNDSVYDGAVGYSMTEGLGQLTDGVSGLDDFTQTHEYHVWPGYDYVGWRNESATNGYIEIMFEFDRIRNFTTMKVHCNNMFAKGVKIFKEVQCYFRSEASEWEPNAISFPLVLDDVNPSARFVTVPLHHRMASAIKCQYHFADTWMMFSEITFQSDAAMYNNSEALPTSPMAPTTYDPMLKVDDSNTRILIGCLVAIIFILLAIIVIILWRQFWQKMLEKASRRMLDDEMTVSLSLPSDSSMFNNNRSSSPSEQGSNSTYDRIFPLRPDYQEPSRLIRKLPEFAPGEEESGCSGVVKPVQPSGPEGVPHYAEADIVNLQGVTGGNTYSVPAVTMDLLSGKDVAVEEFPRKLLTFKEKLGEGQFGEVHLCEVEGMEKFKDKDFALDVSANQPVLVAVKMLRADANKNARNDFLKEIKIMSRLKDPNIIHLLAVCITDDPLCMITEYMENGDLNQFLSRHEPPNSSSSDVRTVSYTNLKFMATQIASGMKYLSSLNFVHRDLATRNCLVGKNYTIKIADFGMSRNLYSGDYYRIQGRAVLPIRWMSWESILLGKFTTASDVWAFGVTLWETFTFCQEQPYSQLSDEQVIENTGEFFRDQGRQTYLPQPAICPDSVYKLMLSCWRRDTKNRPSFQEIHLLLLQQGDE

[15] = molecular target: Ephrin type-B receptor 6 (Homo sapiens) (UniProt O15197); assay: Inhibition of partial length human wild type EPHB6 expressed in mammalian expression system assessed as residual activity at 1 uM relative to control
[16] = molecular target: Tyrosine-protein kinase HCK (Homo sapiens) (UniProt P08631); assay: Inhibition of full length human wild type HCK expressed in bacterial expression system assessed as residual activity at 1 uM relative to control
[17] = system: Mast/stem cell growth factor receptor Kit (Homo sapiens), P10721 [V559D]; assay: Inhibition of partial length human KIT V559D mutant expressed in bacterial expression system assessed as residual activity at 1 uM relative to control
[18] = molecular target: Epithelial discoidin domain-containing receptor 1 (Homo sapiens, UniProt Q08345); conditions: BaF3
[19] = molecular target: Tyrosine-protein kinase Lck (Homo sapiens) (UniProt P06239); conditions: BaF3
[20] = molecular target: Tyrosine-protein kinase Blk (Homo sapiens) (UniProt P51451); conditions: BaF3
[21] = system: Bcr/Abl fusion protein (Homo sapiens), P00519+P11274 [M351T]; conditions: BaF3
[22] = system: Bcr/Abl fusion protein (Homo sapiens), P00519+P11274 [Y253F]; conditions: BaF3

T2 sequence (Q16539 whole entry): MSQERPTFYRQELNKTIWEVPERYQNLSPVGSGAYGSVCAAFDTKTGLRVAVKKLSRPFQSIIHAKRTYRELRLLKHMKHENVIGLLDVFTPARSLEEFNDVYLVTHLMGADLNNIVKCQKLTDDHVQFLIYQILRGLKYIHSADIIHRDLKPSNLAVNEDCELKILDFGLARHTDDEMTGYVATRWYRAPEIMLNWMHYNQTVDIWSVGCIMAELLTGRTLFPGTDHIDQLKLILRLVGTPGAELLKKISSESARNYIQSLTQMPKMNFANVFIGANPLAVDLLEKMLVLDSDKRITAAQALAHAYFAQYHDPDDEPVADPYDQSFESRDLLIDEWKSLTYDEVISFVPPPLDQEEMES
T1 sequence (P00519 whole entry, looked up, the tested form may be a part): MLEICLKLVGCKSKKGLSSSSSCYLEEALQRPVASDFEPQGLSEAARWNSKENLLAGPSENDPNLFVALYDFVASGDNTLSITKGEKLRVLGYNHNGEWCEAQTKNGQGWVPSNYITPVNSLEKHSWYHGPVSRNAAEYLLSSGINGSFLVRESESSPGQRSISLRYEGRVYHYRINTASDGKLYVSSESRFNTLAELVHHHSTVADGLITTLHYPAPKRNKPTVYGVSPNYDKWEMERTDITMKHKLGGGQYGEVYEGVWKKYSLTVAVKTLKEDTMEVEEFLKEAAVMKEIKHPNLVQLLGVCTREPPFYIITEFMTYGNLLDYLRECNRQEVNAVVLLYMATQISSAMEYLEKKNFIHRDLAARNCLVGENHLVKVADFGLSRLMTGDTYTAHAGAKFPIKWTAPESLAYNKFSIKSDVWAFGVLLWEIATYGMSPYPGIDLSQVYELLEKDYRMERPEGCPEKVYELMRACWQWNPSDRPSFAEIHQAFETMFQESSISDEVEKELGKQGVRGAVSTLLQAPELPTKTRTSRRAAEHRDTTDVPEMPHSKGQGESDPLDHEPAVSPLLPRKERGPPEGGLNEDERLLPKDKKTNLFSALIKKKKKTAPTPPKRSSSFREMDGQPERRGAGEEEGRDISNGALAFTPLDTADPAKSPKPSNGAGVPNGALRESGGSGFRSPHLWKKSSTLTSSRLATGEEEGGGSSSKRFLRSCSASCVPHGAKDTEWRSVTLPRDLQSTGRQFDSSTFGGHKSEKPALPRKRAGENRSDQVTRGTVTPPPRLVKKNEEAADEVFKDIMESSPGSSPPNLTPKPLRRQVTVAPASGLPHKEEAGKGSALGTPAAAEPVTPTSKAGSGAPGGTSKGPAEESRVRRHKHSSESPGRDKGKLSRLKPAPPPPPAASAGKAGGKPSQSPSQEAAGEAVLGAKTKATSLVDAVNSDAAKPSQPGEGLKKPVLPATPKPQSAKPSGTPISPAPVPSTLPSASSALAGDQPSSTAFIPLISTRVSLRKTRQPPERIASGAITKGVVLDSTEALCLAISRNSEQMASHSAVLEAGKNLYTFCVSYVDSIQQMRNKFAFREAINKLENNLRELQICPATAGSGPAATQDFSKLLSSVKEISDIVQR
T1 sequence (P11274 whole entry, looked up, the tested form may be a part): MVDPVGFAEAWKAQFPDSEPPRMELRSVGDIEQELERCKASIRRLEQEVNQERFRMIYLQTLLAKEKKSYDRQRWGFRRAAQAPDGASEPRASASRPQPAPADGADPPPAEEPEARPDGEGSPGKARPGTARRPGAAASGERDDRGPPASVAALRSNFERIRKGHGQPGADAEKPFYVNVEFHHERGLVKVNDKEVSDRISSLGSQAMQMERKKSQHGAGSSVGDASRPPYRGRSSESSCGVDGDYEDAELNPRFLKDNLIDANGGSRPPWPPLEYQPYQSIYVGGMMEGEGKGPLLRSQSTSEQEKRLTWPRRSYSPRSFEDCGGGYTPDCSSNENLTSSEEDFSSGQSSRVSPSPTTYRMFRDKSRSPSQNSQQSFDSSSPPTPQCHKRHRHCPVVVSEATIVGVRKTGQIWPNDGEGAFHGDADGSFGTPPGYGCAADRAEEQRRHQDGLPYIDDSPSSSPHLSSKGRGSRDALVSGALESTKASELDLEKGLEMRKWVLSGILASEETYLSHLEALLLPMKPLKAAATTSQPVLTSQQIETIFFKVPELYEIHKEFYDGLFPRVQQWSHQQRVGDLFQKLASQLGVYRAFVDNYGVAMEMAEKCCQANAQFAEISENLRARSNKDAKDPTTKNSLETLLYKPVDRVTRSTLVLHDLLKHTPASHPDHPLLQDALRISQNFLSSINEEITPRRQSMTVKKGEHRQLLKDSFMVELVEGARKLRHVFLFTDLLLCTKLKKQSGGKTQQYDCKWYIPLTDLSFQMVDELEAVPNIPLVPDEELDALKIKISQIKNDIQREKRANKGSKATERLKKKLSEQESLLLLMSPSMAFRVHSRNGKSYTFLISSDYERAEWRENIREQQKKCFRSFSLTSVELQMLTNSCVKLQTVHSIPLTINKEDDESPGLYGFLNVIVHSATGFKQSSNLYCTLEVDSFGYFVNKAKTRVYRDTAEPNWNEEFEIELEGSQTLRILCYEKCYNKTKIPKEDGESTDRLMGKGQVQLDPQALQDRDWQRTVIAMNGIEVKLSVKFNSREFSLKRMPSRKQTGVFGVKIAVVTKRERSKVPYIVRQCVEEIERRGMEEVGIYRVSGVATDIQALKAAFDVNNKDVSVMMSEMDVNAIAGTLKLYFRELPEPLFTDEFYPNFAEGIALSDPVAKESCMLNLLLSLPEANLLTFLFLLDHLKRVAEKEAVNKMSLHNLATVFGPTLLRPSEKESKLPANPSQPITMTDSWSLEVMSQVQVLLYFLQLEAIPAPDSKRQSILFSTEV
Chain of Tyrosine-protein kinase Lck (Homo sapiens) (P06239 2-509 limits assumed): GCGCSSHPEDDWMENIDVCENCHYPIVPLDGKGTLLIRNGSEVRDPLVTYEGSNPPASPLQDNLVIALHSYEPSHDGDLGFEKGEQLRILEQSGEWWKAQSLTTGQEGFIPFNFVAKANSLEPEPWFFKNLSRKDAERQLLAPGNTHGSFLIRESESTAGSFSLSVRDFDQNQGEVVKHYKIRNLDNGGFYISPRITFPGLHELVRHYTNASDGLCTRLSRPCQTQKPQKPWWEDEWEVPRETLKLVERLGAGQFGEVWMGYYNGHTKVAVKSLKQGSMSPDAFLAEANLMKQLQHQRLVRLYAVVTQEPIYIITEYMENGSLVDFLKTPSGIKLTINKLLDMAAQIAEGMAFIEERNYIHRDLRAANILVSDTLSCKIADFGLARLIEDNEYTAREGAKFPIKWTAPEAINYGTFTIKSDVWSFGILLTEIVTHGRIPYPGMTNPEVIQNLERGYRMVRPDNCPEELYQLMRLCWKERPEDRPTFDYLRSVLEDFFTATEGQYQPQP
Chain of Epithelial discoidin domain-containing receptor 1 (Q08345 whole entry, the tested form may be a part): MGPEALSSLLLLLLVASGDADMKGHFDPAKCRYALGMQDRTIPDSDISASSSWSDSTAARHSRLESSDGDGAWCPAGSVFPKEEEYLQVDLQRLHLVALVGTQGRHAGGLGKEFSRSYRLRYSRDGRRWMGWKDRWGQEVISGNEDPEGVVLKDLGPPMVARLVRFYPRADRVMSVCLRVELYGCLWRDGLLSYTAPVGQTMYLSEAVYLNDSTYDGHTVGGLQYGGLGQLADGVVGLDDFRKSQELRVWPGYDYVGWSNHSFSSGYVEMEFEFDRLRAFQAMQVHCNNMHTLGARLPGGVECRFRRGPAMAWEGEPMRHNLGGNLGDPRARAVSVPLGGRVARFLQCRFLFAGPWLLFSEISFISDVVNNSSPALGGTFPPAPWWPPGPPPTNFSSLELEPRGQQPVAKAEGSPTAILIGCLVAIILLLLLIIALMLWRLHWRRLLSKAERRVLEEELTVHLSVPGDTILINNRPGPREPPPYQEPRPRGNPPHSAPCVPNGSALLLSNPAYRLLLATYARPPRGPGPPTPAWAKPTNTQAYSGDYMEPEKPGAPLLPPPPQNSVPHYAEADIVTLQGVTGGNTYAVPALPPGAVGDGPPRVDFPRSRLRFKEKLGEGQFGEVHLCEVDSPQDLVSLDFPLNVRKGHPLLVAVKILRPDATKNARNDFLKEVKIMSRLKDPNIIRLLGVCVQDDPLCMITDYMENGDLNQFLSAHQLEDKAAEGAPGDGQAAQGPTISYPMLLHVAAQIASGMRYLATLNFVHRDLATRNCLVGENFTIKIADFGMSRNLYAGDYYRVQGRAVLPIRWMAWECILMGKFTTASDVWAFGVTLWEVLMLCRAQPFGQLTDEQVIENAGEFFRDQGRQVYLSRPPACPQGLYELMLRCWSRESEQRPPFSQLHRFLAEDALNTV
Chain of Tyrosine-protein kinase Blk (Homo sapiens) (P51451 2-505 limits assumed): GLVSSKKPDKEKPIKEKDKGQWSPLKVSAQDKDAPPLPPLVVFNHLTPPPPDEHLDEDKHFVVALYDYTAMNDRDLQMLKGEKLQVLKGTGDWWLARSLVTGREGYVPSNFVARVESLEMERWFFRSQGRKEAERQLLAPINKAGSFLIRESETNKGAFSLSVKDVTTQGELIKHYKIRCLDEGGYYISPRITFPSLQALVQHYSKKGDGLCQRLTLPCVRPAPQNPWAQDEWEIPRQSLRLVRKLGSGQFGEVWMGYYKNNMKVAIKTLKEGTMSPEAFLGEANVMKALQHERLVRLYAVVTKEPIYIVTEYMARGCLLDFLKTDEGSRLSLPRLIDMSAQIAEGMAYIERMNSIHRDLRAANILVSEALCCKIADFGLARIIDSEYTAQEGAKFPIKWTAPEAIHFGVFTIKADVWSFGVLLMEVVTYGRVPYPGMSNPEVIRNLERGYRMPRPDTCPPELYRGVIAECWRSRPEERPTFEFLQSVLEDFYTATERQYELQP

CNc1nc(Nc2ccc(C)c(N)c2)ncc1C(=O)Nc1cc(NC(=O)c2cccc(C(F)(F)F)c2)ccc1C
Activity (Mus musculus): Non-toxic | GI50 [1]: 25 nM | GI50 [2]: 16 nM | inhibition [3]: Dose-dependent effect | inhibition [4]: Dose-dependent effect | inhibition [5]: Active | inhibition [6]: Active | inhibition [7]: Active | Activity (KU812 cell line): Dose-dependent effect | Cmax [8]: 2400 ng/mL | AUC(0-t) [9]: 1720 ng·h/mL | AUC(0-inf) [10]: 1740 ng·h/mL | MRT inf [11]: 3.1 h | TGI (K562 [12]): Dose-dependent effect | Activity (K562 [13]): Active | Activity [14]: 0% | Activity [15]: 0.95% | Activity [16]: 0.7% | Activity [17]: 1% | GI50 [18]: 3300 nM | GI50 [19]: 600 nM | GI50 [20]: 1100 nM | GI50 [21]: 45 nM | GI50 [22]: 363 nM
